From PubChem BioAssay
Activity calls are given as the source filed them. Rule as the data show it, unless noted: active = inhibition above about 30%; inactive = the rest.

Columns and labels:
[1] = Her2 expression decrease, cell viability multiplex – SKBR3 breast tumor cells, AlphaScreen, ATP viability, primary screen (AID 461;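 active = Her2 level under about 52% in both replicate screens, with viability over 70% of control, limit read from the data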;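 as to Her2 level: lower value means less Her2 protein in the cells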;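 as to viability: percent of carrier control wells set as 100% viability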); settings: SKBR3 Her2 protein level, 18-24 h, measured here: SKBR3 viability, ATP luminescence, at 10 µM
[2] = target: Receptor tyrosine-protein kinase erbB-2 (Homo sapiens) (UniProt P04626); test: as above; settings: 18-24 h, at 10 µM, stronger effect = lower value
[3] = reduced viability of SK-BR-3 breast cancer cells – cell-based, 24 h, human, pilot screen (AID 572;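 active = viability at or below 10% of carrier control in both of two separate runs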;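 also: compound exposure lasted between 18 and 24 h rather than exactly 24 h; 100% = carrier-treated control wells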); settings: SK-BR-3 viability, CellTiter-Glo luminescence, at 10 µM, stronger effect = lower value
[4] = HUVEC growth inhibition – cell-based, human, primary screen (AID 575;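 active = viability at or below 30% in both replicate assays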;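 also: 100% = median of untreated cell wells with 0.1% DMSO on each plate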); settings: HUVEC proliferation, CellTiter-Glo luminescence, 72 h; at 10 µM; stronger effect = lower value
Summary of the method: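 Test system: HUVEC primary cells. Quantity: 1250 endothelial cells in each well. Dosing: single-point 10 µM, DMSO 0.1% final. Incubation: 72 h treatment at 37 °C. Measured by: CTG luminescence. Control set: DMSO cell controls and MePR drug controls. Plate: collagen-coated 384-well format.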

[5] = H69AR cell proliferation blockers – human, duplicate replicates, primary screen (AID 580;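 active = viability at or under a set limit in both replicates, limit being median viability minus 3 SD, cut at about 48% in these data, passing the limit was not always enough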;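 also: 100% = mean luminescence of untreated wells and 0% = no signal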); settings: H69AR lung tumor cells viability, ATP luminescence, 72 h; at 10 µM; stronger effect = lower value
[6] = MRP1 drug-resistance reversers in H69AR cells – cell-based, doxorubicin co-treatment, pilot screen (AID 601;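 active = viability loss from added drug above about 55%, and viability with drug at most 40%, in both replicates, limit read from the data, passing the limit was not always enough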); settings: CellTiter-Glo, 72 h, at 10 µM; for differential viability (reversal): stronger effect = higher value
[7] = yeast transport mutant growth inhibition pilot in 384-well plates, post-Golgi transport modulator project (AID 636; in the data active = inhibition above about 31%); settings: absorbance 615 nm, about 18 h, stronger effect = higher value
[8] = growth suppression of yeast trafficking mutant, preliminary HTS, modulators of trafficking downstream of Golgi apparatus project, 1536-format plate, OD 615 nm (AID 637); settings: yeast transport mutant growth, absorbance 615 nm, 18 h; stronger effect = higher value
[9] = H69AR cells + 2 uM doxorubicin, measured here: viability with 2 uM doxorubicin, stronger effect = lower value
[10] = H69AR cells, compound alone cytotoxicity

Chain of Receptor tyrosine-protein kinase erbB-2 (Homo sapiens) (P04626 whole entry, looked up): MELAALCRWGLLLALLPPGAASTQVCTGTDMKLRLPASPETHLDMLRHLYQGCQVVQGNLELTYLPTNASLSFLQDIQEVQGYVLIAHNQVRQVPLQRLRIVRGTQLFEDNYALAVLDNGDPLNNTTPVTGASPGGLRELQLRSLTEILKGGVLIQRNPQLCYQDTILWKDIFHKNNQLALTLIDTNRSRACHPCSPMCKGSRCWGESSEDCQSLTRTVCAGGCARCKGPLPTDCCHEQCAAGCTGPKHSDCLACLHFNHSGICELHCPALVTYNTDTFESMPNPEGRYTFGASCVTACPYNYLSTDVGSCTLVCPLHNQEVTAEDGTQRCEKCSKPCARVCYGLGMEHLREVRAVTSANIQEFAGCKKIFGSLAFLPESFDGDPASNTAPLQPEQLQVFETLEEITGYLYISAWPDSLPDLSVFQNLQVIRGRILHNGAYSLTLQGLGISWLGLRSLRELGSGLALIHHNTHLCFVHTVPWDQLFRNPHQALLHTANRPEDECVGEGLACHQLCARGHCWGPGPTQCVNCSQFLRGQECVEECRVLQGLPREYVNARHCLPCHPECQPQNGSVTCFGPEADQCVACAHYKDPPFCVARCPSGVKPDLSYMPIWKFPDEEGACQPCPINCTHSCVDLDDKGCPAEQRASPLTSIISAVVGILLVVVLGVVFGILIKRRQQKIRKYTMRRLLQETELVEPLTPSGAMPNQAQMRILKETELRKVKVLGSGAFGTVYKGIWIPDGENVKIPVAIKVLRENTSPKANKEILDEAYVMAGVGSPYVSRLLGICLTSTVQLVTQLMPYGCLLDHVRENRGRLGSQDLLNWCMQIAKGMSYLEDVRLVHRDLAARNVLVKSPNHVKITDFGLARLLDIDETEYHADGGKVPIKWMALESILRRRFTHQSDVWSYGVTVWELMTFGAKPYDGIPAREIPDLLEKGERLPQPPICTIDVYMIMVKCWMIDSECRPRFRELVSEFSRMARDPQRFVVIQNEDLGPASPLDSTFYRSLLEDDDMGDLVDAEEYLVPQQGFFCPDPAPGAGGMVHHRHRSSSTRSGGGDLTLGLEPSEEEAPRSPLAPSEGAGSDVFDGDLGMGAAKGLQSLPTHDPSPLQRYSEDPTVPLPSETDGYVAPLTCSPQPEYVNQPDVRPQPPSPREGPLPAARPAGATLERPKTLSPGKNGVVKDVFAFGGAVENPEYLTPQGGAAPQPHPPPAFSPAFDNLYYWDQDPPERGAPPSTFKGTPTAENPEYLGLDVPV

Compound | viability [1] | Her2 level [2] | viability [3] | viability [4] | viability [5] | differential viability (reversal) ([6]; H69AR cells + 2 uM doxorubicin) | viability [6, 9] | viability [6, 10] | inhibition [7] | inhibition [8]
CCOC(=O)C1CCN(c2c(N3CCCCCC3)c(=O)c2=O)CC1 | 97% | 100% (inactive) | 97% (inactive) | 87.9% (inactive) | 98% (inactive) | 0.92% (inactive) | 97.1% | 98% | -1.67% (inactive) | -0.33% (inactive)
O=C1CN(C(=O)COC(=O)c2ccccc2NC(=O)c2ccco2)c2ccccc2N1 | 94% | 106% (inactive) | 94% (inactive) | 97.3% (inactive) | 83.6% (inactive) | -14.1% (inactive) | 97.6% | 83.6% | -5.95% (inactive) | -0.49% (inactive)
O=C(CSc1nnc(CNC(=O)c2cccs2)o1)NCCc1ccccc1 | 104% | 103% (inactive) | 104% (inactive) | 92.4% (inactive) | 101% (inactive) | 2.05% (inactive) | 98.6% | 101% | -0.9% (inactive) | -3% (inactive)
O=C(c1ccccc1Oc1nnnn1-c1ccccc1)N1CCOCC1 | 89.5% | 84% (inactive) | 89.5% (inactive) | 67.6% (inactive) | 79.6% (inactive) | 7.74% (inactive) | 71.9% | 79.6% | -2.31% (inactive) | -5.67% (inactive)
COC(=O)c1ccccc1NC(=O)C1CC(=O)N(c2ccc(F)cc2)C1 (stereo not given) | 121% | 77% (inactive) | 121% (inactive) | 108% (inactive) | 96% (inactive) | 15.5% (inactive) | 80.6% | 96% | -6.4% (inactive) | 2.13% (inactive)
Cc1ccc(C)c(NC(=O)CC(NCCCN2CCOCC2)C(=O)O)c1 (stereo not given) | 94% | 93.5% (inactive) | 94% (inactive) | 106% (inactive) | 88.3% (inactive) | -8.47% (inactive) | 96.8% | 88.3% | -0.78% (inactive) | 9.51% (inactive)
CCCSc1nc2c(c(=O)[nH]c(=O)n2C)n1CCc1ccccc1 | 89.5% | 92% (inactive) | 89.5% (inactive) | 83.8% (inactive) | 86.8% (inactive) | -9.79% (inactive) | 96.6% | 86.8% | -7.47% (inactive) | 7.42% (inactive)
CCn1c(=O)c(C(=O)NCCc2ccccc2)c(O)c2ccccc21 | 99% | 102% (inactive) | 99% (inactive) | 58.8% (inactive) | 61.6% (inactive) | -26% (inactive) | 87.6% | 61.6% | -1.03% (inactive) | -5.17% (inactive)
Cc1cc(=O)n(C)c(=O)n1CCCNc1ccccc1 | 82% | 115% (inactive) | 82% (inactive) | 83.7% (inactive) | 99.9% (inactive) | 11.4% (inactive) | 88.5% | 99.9% | 0% (inactive) | -5% (inactive)
CC1CCN(Cc2ccc(-c3nn[nH]n3)cc2)CC1 | 116% | 86.5% (inactive) | 116% (inactive) | 99.6% (inactive) | 95% (inactive) | 0.33% (inactive) | 94.7% | 95% | 1.04% (inactive) | 30% (active)
CCCC(=O)N(c1ccc2oc(=O)sc2c1)S(=O)(=O)c1ccccc1 | 75.5% | 78.5% (inactive) | 75.5% (inactive) | 78.3% (inactive) | 60% (inactive) | -20.9% (inactive) | 80.9% | 60% | -2.86% (inactive) | -3.81% (inactive)
Cn1c(SCC(=O)O)nnc1C1CCCCC1 | 102% | 110% (inactive) | 102% (inactive) | 99.7% (inactive) | 92.7% (inactive) | -1.2% (inactive) | 93.9% | 92.7% | 0.27% (inactive) | 8.85% (inactive)
COCCNC(=O)c1cc2c(-c3ccccc3F)nn(C)c2s1 | 109% | 74% (inactive) | 109% (inactive) | 60.9% (inactive) | 93.9% (inactive) | 24.6% (inactive) | 69.3% | 93.9% | -6.53% (inactive) | -2.42% (inactive)
COc1cc(OC)cc(-c2nc3cc(C)ccc3o2)c1 | 95.5% | 70.5% (inactive) | 95.5% (inactive) | 62.8% (inactive) | 73% (inactive) | -2.79% (inactive) | 75.8% | 73% | -3.16% (inactive) | -4.52% (inactive)
NC(=O)c1ccccc1NC(=O)CN1CCOCC1 | 106% | 87% (inactive) | 106% (inactive) | 104% (inactive) | 88.1% (inactive) | 6.19% (inactive) | 81.9% | 88.1% | -1.87% (inactive) | 0.32% (inactive)
